Reference: ChEMBL document CHEMBL2439973, “Discovery of VU0409106: A negative allosteric modulator of mGlu5 with activity in a mouse model of anxiety” (Bioorg Med Chem Lett, 2013)
Calls of active or inactive are those of the source.

Tests used:
[1] = tested on: Mus musculus; test: Anxiolytic activity in ip dosed Harlan CD-1 mouse assessed as inhibition of marble burying behavior; assay type: functional, organism-based
Summary of the method: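 Marble burying in mice with deep bedding; compound given IP at a range of doses with 15 min pretreatment, n = 8 per dose; marbles buried counted, brain samples collected right after testing for exposure; comparison to vehicle by Dunnett's test.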

[2] = species on record: Rattus norvegicus; test: Displacement of [3H]-Rolipram from rolipram binding site in rat brain at 10 uM relative to control; assay type: tissue-based
[3] = species on record: Oryctolagus cuniculus; test: Displacement of [3H]-alpha,beta-Methylene-ATP from purinergic P2x receptor in rabbit urinary bladder at 10 uM relative to control
[4] = biological target: Platelet-activating factor receptor (Homo sapiens) (UniProt P25105); test: Displacement of [3H]-PAF from platelet activating factor receptor in human platelets at 10 uM relative to control
Summary of the method: (§1)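 Tested once at 10 μM in a commercial radioligand binding panel of 68 GPCRs, ion channels, kinases and transporters. Activity is given as displacement of each radioligand relative to control.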

[5] = biological target: Mu-type opioid receptor (Homo sapiens) (UniProt P35372); test: Displacement of [3H]-Diprenorphine from human recombinant mu opioid receptor expressed in CHO-K1 cells at 10 uM relative to control; assay type: cell-based; summary of the method: as §1
[6] = biological target: Delta-type opioid receptor (Homo sapiens) (UniProt P41143); test: Displacement of [3H]-Naltrindole from human recombinant delta opioid receptor expressed in HEK293 cells at 10 uM relative to control; assay type: cell-based; summary of the method: as §1
Sequence of Delta-type opioid receptor (Homo sapiens) (P41143 whole entry): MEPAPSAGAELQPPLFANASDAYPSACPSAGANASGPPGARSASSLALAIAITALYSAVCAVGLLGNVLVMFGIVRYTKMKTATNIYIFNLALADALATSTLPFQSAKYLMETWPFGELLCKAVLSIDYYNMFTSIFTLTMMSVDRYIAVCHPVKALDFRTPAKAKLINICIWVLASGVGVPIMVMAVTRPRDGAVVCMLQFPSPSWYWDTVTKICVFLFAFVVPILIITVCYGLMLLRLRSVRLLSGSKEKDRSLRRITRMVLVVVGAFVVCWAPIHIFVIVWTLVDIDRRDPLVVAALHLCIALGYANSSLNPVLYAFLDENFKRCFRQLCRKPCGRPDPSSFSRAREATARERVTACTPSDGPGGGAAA

[7] = tested on: IMR-32; test: Displacement of [125I] Epibatidine from nicotinic acetylcholine receptor in human IMR32 cells at 10 uM relative to control; assay type: cell-based; summary of the method: as §1
[8] = biological target: Muscarinic acetylcholine receptor M2 (Homo sapiens) (UniProt P08172); test: Displacement of [3H]-N-Methylscopolamine from human recombinant muscarinic M2 receptor expressed in CHO-K1 cells at 10 uM relative to control; assay type: cell-based; summary of the method: as §1
[9] = tested on: CHO-K1; test: Displacement of [125I]-2-Iodomelatonin from human recombinant MT1 receptor expressed in CHO-K1 cells at 10 uM relative to control; assay type: cell-based; summary of the method: as §1
[10] = species on record: Mus musculus; test: Displacement of [125I]-Interleukin-1beta from IL-1 receptor in mouse 3T3-SWISS cells at 10 uM relative to control; assay type: cell-based; summary of the method: as §1
[11] = biological target: Histamine H3 receptor (Homo sapiens) (UniProt Q9Y5N1); test: Displacement of [3H]-N(-)-alpha-Methylhistamine from human recombinant histamine H3 receptor expressed in CHO-K1 cells at 10 uM relative to control; assay type: cell-based; summary of the method: as §1
[12] = biological target: T1, Glutamate NMDA receptor (Rattus norvegicus) (UniProt P35439+Q00959+Q00960+Q00961+Q62645+Q8VHN2+Q9R1M7); test: Displacement of [3H]-MDL 105,519 from NMDA receptor glycine binding site in rat cerebral cortex at 10 uM relative to control; assay type: tissue-based; summary of the method: as §1
[13] = biological target: T1, Glutamate NMDA receptor (Rattus norvegicus); test: Displacement of [3H]-TCP from NMDA receptor phencyclidine binding site in rat cerebral cortex at 10 uM relative to control; assay type: tissue-based
[14] = biological target: T1, Glutamate NMDA receptor (Rattus norvegicus); test: Displacement of [3H]-CGP-39653 from NMDA receptor agonist binding site in rat cerebral cortex at 10 uM relative to control; assay type: tissue-based; summary of the method: as §1
[15] = species on record: Rattus norvegicus; test: Displacement of [3H]-Kainic acid from kainate receptor in cerebellum-less rat brain homogenate at 10 uM relative to control; assay type: tissue-based; summary of the method: as §1
[16] = species on record: Rattus norvegicus; test: Displacement of [3H]-Flunitrazepam from central-type GABAA receptor flunitrazepam binding site in cerebellum-less rat brain homogenate at 10 uM relative to control; assay type: tissue-based; summary of the method: as §1
[17] = biological target: Endothelin receptor type B (Homo sapiens) (UniProt P24530); test: Displacement of [125I]-Endothelin-1 from human recombinant ETB receptor expressed in CHO-K1 cells at 10 uM relative to control; assay type: cell-based; summary of the method: as §1
[18] = biological target: Epidermal growth factor receptor (Homo sapiens) (UniProt P00533); test: Displacement of [125I]-EGF from epidermal growth factor receptor in human A431 cells at 10 uM relative to control; assay type: cell-based; conditions: A-431; summary of the method: as §1
Sequence of Epidermal growth factor receptor (Homo sapiens) (P00533 whole entry): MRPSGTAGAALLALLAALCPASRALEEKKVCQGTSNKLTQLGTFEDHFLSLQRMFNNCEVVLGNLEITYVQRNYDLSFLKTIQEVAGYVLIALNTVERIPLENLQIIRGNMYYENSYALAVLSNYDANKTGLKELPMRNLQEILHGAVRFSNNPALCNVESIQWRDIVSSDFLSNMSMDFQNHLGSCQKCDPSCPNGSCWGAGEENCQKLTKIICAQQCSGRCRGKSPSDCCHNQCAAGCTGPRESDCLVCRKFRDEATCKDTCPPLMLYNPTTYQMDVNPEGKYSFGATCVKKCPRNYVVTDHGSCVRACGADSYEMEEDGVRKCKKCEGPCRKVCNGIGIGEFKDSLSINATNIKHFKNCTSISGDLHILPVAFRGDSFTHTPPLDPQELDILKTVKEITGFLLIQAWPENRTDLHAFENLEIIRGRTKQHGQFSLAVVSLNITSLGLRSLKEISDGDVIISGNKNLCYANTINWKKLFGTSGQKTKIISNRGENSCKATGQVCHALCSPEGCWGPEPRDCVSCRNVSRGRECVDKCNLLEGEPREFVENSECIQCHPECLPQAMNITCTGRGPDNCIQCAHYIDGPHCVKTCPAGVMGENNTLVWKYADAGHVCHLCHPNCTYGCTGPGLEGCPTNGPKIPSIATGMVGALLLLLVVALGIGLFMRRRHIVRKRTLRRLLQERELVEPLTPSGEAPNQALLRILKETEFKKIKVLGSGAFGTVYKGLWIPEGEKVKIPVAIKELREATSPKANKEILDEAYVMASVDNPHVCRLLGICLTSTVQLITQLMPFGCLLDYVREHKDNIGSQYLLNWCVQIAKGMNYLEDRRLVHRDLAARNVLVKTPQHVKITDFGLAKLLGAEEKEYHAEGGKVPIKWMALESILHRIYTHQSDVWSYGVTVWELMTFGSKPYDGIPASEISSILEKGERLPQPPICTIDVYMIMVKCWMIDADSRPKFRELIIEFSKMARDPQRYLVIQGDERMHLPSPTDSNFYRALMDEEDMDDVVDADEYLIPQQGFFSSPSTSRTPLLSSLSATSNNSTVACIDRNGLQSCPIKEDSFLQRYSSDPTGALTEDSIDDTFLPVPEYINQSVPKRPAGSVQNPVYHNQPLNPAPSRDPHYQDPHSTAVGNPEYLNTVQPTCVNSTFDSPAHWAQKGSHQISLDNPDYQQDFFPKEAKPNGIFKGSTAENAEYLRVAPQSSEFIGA

[19] = biological target: D(1A) dopamine receptor (Homo sapiens) (UniProt P21728); test: Displacement of [3H]-SCH-23390 from human recombinant dopamine D1 receptor expressed in CHO cells at 10 uM relative to control; assay type: cell-based
[20] = biological target: D(2) dopamine receptor (Homo sapiens) (UniProt P14416); test: Displacement of [3H]-Spiperone from human recombinant dopamine D2S receptor expressed in CHO cells at 10 uM relative to control; assay type: cell-based
[21] = biological target: L-type calcium channel, benzothiazepine binding site (Rattus norvegicus, UniProt P22002+P27732+Q02485); test: Displacement of [3H]-Diltiazem from L-Type calcium channel benzothiazepine binding site in rat brain at 10 uM relative to control; assay type: tissue-based; conditions: probe [3H]-Diltiazem
[22] = biological target: Beta-1 adrenergic receptor (Homo sapiens) (UniProt P08588); test: Displacement of [125I]-Cyanopindolol from human recombinant adrenergic beta1 receptor expressed in CHO-K1 cells at 10 uM relative to control; assay type: cell-based; summary of the method: as §1
[23] = biological target: Beta-2 adrenergic receptor (Homo sapiens) (UniProt P07550); test: Displacement of [3H]-CGP-12177 from human recombinant adrenergic beta2 receptor expressed in CHO cells at 10 uM relative to control; assay type: cell-based; summary of the method: as §1
[24] = biological target: Alpha-1B adrenergic receptor (Rattus norvegicus) (UniProt P15823); test: Displacement of [3H]-Prazosin from adrenergic alpha1B receptor in rat liver at 10 uM relative to control
[25] = biological target: Alpha-1A adrenergic receptor (Rattus norvegicus) (UniProt P43140); test: Displacement of [3H]-Prazosin from adrenergic alpha1A receptor in rat submaxillary gland at 10 uM relative to control; assay type: tissue-based
Sequence of Alpha-1A adrenergic receptor (Rattus norvegicus) (P43140 whole entry): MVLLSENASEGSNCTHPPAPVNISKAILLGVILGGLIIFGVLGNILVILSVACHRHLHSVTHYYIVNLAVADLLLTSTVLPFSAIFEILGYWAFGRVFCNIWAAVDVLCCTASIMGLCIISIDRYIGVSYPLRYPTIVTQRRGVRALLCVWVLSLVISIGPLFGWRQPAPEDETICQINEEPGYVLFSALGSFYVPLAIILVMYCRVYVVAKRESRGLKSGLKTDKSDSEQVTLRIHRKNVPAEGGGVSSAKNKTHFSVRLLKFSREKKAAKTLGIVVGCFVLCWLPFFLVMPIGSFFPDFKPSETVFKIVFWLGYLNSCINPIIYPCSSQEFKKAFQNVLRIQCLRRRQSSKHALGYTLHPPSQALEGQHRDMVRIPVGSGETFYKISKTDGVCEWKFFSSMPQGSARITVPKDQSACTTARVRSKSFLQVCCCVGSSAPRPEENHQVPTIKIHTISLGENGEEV

[26] = biological target: Metabotropic glutamate receptor 8 (Rattus norvegicus) (UniProt P70579); test: Allosteric modulation of rat mGlu8 receptor expressed in HEK293 cells coexpressing G protein-activated inward rectifier potassium channel assessed as effect on glutamate-induced thallium flux at 10 uM; assay type: cell-based
Sequence of Metabotropic glutamate receptor 8 (Rattus norvegicus) (P70579 whole entry): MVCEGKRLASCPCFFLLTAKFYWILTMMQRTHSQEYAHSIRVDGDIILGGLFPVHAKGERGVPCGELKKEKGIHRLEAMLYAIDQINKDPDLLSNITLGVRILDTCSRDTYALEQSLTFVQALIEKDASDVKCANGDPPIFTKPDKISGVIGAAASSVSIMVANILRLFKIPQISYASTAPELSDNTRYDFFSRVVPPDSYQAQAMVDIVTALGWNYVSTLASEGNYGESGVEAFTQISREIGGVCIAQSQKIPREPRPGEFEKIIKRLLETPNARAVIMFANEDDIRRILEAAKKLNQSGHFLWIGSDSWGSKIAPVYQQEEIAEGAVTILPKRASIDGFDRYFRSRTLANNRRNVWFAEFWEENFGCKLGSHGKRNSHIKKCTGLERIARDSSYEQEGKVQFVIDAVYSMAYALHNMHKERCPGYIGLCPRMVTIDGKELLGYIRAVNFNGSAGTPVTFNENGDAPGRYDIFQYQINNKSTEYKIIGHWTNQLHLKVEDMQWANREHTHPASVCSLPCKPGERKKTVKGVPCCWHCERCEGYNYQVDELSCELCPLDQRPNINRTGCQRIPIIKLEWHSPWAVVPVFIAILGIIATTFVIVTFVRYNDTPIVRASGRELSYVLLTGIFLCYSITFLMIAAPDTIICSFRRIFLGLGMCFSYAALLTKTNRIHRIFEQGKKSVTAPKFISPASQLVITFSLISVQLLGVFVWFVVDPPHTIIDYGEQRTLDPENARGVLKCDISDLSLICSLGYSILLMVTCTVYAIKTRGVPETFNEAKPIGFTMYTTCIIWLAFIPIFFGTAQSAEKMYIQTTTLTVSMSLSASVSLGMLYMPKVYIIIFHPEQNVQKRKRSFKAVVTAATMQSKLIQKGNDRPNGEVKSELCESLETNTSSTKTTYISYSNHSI

[27] = biological target: Metabotropic glutamate receptor 7 (Rattus norvegicus) (UniProt P35400); test: Allosteric modulation of rat mGlu7 receptor expressed in HEK293 cells coexpressing G protein-activated inward rectifier potassium channel assessed as effect on L-AP4-induced thallium flux at 10 uM; assay type: cell-based
Sequence of Metabotropic glutamate receptor 7 (Rattus norvegicus) (P35400 whole entry): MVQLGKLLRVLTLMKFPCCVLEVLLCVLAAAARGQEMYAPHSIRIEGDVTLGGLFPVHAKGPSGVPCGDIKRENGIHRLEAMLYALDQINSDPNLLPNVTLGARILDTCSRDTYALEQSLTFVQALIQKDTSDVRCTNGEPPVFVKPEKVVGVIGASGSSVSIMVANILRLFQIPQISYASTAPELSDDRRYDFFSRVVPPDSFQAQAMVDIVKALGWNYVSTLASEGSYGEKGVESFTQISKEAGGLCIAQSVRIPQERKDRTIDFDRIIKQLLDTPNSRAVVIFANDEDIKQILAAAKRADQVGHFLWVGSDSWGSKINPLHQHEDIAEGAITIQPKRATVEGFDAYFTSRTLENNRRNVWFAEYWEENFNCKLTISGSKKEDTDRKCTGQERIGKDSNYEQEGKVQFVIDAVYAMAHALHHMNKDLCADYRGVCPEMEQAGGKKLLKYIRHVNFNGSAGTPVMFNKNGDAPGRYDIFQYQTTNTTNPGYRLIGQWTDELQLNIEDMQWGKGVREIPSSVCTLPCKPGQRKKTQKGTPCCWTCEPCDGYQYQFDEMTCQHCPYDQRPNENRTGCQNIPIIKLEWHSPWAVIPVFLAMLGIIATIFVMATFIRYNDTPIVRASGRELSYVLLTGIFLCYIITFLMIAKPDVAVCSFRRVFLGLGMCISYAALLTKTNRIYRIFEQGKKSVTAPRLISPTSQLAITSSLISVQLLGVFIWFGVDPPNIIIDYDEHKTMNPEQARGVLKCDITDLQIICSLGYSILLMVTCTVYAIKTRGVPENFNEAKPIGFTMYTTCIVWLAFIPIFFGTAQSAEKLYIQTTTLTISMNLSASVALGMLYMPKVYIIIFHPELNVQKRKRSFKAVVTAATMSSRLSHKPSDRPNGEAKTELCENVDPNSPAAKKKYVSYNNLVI

[28] = biological target: Metabotropic glutamate receptor 6 (Rattus norvegicus) (UniProt P35349); test: Allosteric modulation of rat mGlu6 receptor expressed in HEK293 cells coexpressing G protein-activated inward rectifier potassium channel assessed as effect on glutamate-induced thallium flux at 10 uM; assay type: cell-based
Sequence of Metabotropic glutamate receptor 6 (Rattus norvegicus) (P35349 whole entry): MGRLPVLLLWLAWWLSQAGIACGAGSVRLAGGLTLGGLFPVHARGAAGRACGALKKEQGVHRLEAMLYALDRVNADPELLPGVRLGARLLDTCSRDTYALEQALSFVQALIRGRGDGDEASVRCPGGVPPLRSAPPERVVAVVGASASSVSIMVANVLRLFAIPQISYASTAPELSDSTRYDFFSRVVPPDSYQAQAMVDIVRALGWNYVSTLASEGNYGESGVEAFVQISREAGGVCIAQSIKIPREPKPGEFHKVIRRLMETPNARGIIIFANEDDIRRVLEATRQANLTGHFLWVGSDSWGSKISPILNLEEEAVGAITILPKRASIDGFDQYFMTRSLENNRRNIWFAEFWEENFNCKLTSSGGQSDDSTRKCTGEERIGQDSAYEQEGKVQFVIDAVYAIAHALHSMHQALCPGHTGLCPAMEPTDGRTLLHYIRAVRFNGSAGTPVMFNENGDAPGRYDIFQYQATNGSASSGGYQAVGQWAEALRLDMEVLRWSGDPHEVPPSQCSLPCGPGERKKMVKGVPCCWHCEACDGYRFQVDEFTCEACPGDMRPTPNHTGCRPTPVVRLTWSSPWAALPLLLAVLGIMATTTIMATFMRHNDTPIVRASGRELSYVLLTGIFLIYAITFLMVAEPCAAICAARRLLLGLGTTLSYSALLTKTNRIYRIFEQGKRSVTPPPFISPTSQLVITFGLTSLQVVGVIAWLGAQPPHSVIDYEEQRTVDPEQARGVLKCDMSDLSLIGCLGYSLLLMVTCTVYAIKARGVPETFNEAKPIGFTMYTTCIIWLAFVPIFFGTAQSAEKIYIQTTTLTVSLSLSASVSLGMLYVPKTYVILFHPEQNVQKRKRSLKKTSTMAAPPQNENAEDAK

[29] = biological target: Metabotropic glutamate receptor 4 (Rattus norvegicus) (UniProt P31423); test: Allosteric modulation of rat mGlu4 receptor expressed in HEK293 cells coexpressing G protein-activated inward rectifier potassium channel assessed as effect on glutamate-induced thallium flux at 10 uM; assay type: cell-based
[30] = biological target: Metabotropic glutamate receptor 1 (Rattus norvegicus) (UniProt P23385); test: Allosteric modulation of rat mGlu1 receptor expressed in HEK293 cells assessed as effect on glutamate-induced calcium mobilization at 10 uM; assay type: functional, cell-based
[31] = Cmax in CD-1 mouse brain at 10 mg/kg, ip by LC-MS/MS analysis; assay type: ADME, organism-based; set-up: dose 10 mg/kg, route intraperitoneal
[32] = tested on: Brain; test: Tmax in CD-1 mouse brain at 10 mg/kg, ip by LC-MS/MS analysis; assay type: ADME, organism-based; set-up: dose 10 mg/kg, route intraperitoneal; conditions: in vivo
[33] = tested on: Brain; test: Fraction unbound in mouse brain homogenates by equilibrium dialysis technique; assay type: ADME, tissue-based; conditions: brain homogenate

Cc1csc(NC(=O)c2cc(F)cc(Oc3cncnc3)c2)n1
active: inhibition [1] Dose-dependent effect
0.082: Fu [33]
> 35%: inhibition [2] | inhibition [3] | inhibition [4] | inhibition [5] | inhibition [6] | inhibition [7] | inhibition [8] | inhibition [9] | inhibition [10] | inhibition [11] | inhibition [12] | inhibition [13] | inhibition [14] | inhibition [15] | inhibition [16] | inhibition [17] | inhibition [18] | inhibition [19] | inhibition [20] | inhibition at 10 µM [21] | inhibition [22] | inhibition [23] | inhibition [24] | inhibition [25]
1350 ng/g: Cmax [31]
15 min: Tmax [32]
inactive: Activity [26] | Activity [27] | Activity [28] | Activity [29] | Activity [30]
